What was measured:
dengue virus type 2 = test: Antiviral activity against Dengue virus 2 infected in human HuH7 cells incubated for 48 hrs by luciferase reporter gene assay; conditions: Huh-7, 48 h
[1] = Cytotoxicity against human HuH7 cells assessed as reduction in cell viability incubated for 48 hrs by alamar blue reagent based cell viability assay; design: species or system Huh-7
How it was run: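 Run in parallel on the same DENV2-infected Huh7 cultures (MOI 0.05, 4 h infection). Viability measured with AlamarBlue per the manufacturer's protocol, with fluorescence detected at 560 nm. CC50 calculated as the half-maximal cytotoxic concentration.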

[2] = target: T1, Cyclin-G-associated kinase (Homo sapiens, UniProt O14976); test: Inhibition of tracer 222 binding to recombinant human GST-tagged GAK (1 to 329 residues) expressed in insect cells incubated for 1 hr by Lanthascreen assay
T1 sequence (O14976 whole entry): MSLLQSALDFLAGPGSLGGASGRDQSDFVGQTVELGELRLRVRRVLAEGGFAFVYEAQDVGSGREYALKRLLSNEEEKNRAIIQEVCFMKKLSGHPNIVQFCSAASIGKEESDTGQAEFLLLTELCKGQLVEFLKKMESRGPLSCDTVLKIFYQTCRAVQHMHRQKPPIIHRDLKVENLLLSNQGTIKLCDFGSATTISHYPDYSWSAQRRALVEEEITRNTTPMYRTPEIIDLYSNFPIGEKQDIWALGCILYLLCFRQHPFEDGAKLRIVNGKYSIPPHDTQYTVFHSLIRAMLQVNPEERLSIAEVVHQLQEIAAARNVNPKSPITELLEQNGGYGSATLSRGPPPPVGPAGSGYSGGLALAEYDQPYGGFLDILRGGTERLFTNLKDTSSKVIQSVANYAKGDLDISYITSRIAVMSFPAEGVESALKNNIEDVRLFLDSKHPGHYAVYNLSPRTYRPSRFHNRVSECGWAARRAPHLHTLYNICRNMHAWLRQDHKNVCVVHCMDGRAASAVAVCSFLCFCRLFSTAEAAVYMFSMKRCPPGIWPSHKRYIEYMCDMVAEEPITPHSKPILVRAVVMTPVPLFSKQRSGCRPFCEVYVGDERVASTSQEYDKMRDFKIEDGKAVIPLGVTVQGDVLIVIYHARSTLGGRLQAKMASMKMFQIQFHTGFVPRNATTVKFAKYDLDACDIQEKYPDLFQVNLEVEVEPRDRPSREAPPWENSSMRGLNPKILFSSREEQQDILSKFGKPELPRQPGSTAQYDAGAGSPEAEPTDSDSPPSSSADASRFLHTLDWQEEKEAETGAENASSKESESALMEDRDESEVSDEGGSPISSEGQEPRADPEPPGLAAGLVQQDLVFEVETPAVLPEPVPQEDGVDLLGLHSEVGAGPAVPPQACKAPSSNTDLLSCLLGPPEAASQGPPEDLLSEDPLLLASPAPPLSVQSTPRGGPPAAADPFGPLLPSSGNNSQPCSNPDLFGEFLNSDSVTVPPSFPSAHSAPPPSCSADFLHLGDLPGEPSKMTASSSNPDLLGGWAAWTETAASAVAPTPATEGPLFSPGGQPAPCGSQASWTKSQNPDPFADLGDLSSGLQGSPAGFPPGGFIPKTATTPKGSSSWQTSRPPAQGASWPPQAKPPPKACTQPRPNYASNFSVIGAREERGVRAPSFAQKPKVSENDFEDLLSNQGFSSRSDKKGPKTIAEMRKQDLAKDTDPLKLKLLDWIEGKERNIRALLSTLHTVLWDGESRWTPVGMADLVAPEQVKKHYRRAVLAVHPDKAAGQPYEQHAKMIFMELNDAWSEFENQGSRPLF

Structure (SMILES): COc1cc(-c2cnc3c(N4C[C@@H](C)O[C@@H](C)C4)snc3c2)ccc1N
- EC50 (dengue virus type 2): 0.82 µM
- CC50 at 48 h [1]: > 25 µM
- IC50 [2]: 0.0394 µM

Structure (SMILES): COc1cc(-c2cnc3c(N4C[C@@H](C)O[C@@H](C)C4)snc3c2)ccc1C(=O)NCc1ccccc1
- EC50 (dengue virus type 2): 5.83 µM
- CC50 at 48 h [1]: > 10 µM

Structure (SMILES): C[C@@H]1CN(c2snc3cc(/C=C/c4ccccc4)cnc23)C[C@H](C)O1
- IC50 [2]: > 3.33 µM

Structure (SMILES): COc1cccc(-c2ccc3nsc(N4C[C@@H](C)O[C@@H](C)C4)c3n2)c1
- EC50 (dengue virus type 2): > 10 µM
- CC50 at 48 h [1]: > 10 µM

Structure (SMILES): C[C@@H]1CN(c2snc3cc(C#Cc4ccccc4)cnc23)C[C@H](C)O1
- IC50 [2]: > 10 µM

Structure (SMILES): COc1ccc(-c2ccc3nsc(N4C[C@@H](C)O[C@@H](C)C4)c3n2)cc1OC
- EC50 (dengue virus type 2): 1.05 µM
- CC50 at 48 h [1]: > 10 µM

Structure (SMILES): COc1cc(-c2cnc3c(N4C[C@@H](C)O[C@@H](C)C4)snc3c2)cc(OC)c1OC
- EC50 (dengue virus type 2): 2.79 µM
- CC50 at 48 h [1]: > 10 µM

Structure (SMILES): COc1cc(-c2cnc3c(N4C[C@@H](C)O[C@@H](C)C4)snc3c2)ccc1C(=O)N1CCCC1
- EC50 (dengue virus type 2): 8.85 µM
- CC50 at 48 h [1]: > 10 µM

Structure (SMILES): COc1cc(-c2cnc3c(N4C[C@@H](C)O[C@@H](C)C4)snc3c2)ccc1C(=O)Nc1ccccc1
- IC50 [2]: > 0.37 µM

Structure (SMILES): COc1cc(-c2cnc3c(N4C[C@@H](C)O[C@@H](C)C4)snc3c2)ccc1C(=O)O
- EC50 (dengue virus type 2): > 10 µM
- CC50 at 48 h [1]: > 10 µM

Structure (SMILES): COc1cc(-c2cnc3c(N4C[C@@H](C)O[C@@H](C)C4)snc3c2)ccc1C(N)=O
- EC50 (dengue virus type 2): 10.1 µM
- CC50 at 48 h [1]: > 10 µM

Structure (SMILES): COc1ccc(-c2cnc3c(N4C[C@@H](C)O[C@@H](C)C4)snc3c2)cn1
- IC50 [2]: > 3.33 µM

Structure (SMILES): C[C@@H]1CN(c2snc3ccc(-c4ccc(C(F)(F)F)cc4)nc23)C[C@H](C)O1
- IC50 [2]: > 0.37 µM

Structure (SMILES): C#Cc1cccc(Nc2ncnc3cc(OCCOC)c(OCCOC)cc23)c1 [ERLOTINIB]
- EC50 (dengue virus type 2): 1.22 µM
- CC50 at 48 h [1]: > 10 µM

From ChEMBL document CHEMBL4609987, “Structure-activity relationship study of the pyridine moiety of isothiazolo[4,3-b]pyridines as antiviral agents targeting cyclin G-associated kinase” (Bioorg Med Chem, 2020)
